{"data": "Measurements gathered from unrelated publications", "target": "RAC-gamma serine/threonine-protein kinase (AKT3, Homo sapiens, UniProt Q9Y243)"}
{"Structure (SMILES)": "Cc1nc(C2CCN(C(=O)c3ccc(OC(F)(F)F)cc3N)CC2)c2ncc(N3CCN(C)CC3)cc2n1", "test": "cell-free assay, competition with immobilised ligand", "conditions": "1 µM", "remaining binding [%]": 95}
{"Structure (SMILES)": "CCN1CCN(Cc2ccc(C(=O)Nc3ccc(C)c(Oc4ccc5c(c4)CC(=O)N5)c3)cc2C(F)(F)F)CC1", "test": "binding, competition with immobilised ligand", "conditions": "1 µM", "remaining binding [%]": 89}
{"Structure (SMILES)": "CCc1ccccc1C(=O)Nc1n[nH]c2c(C)c(F)c(C3C(C#N)=C(C)N(C)C(C)=C3C#N)cc12", "test": "cell-free assay, competition with immobilised ligand", "conditions": "1 µM", "remaining binding [%]": 100}
{"Structure (SMILES)": "COc1ncc2cc3ccccc3nc2c1C#N", "test": "cell-free assay, competition with immobilised ligand", "conditions": "5 µM", "remaining binding [%]": 100}
{"Structure (SMILES)": "O=C(c1ccc(Nc2ncc(Cl)c(-c3cc4ccccc4s3)n2)cc1)N1CCC(N2CCCC2)CC1", "test": "binding, competition with immobilised ligand", "conditions": "1 µM", "remaining binding [%]": 100}
{"Structure (SMILES)": "O=C(Nc1c[nH]nc1C(=O)NC1CCNCC1)c1cc(F)cc(F)c1", "test": "binding, competition with immobilised ligand", "conditions": "1 µM", "remaining binding [%]": 100}
{"Structure (SMILES)": "O=C1NC(c2ccccn2)Sc2ccccc21 (stereo not drawn)", "test": "cell-free assay, competition with immobilised ligand", "conditions": "1 µM", "remaining binding [%]": 100}
{"Structure (SMILES)": "Cc1cnn2ncc(-c3ccnc(N(C)C)n3)c2c1", "test": "binding", "conditions": "1 µM", "remaining binding [%]": 98}
{"Structure (SMILES)": "O=C(c1ccc(Nc2nccc(-c3cc4ccccc4s3)n2)cc1)N1CCC(N2CCCC2)CC1", "test": "binding, competition with immobilised ligand", "conditions": "1 µM", "remaining binding [%]": 100}
{"Structure (SMILES)": "FC(F)(F)Oc1cccc(-c2cnc3ccc(-c4ccncc4)nn23)c1", "test": "cell-free assay, competition with immobilised ligand", "conditions": "5 µM", "remaining binding [%]": 99}
{"Structure (SMILES)": "O=C(NCCCN1CCOCC1)c1ccc(Nc2ncc(Cl)c(-c3ccc(Cl)s3)n2)cc1", "test": "binding, competition with immobilised ligand", "conditions": "1 µM", "remaining binding [%]": 100}
{"Structure (SMILES)": "CN(CCCC(F)(F)F)c1nccc(-c2cnn3ncccc23)n1", "test": "binding", "conditions": "1 µM", "remaining binding [%]": 83}
{"Structure (SMILES)": "CNC(=O)[C@@H]1CC[C@@H](n2c(-c3ccc4cnccc4c3)nc3ccc(C(=O)NCc4cccc(C(N)=O)c4)cc32)C1", "test": "binding, competition with immobilised ligand", "conditions": "1 µM", "remaining binding [%]": 100}
{"Structure (SMILES)": "C[C@H]1CCN(c2nccc(-c3cnn4ncccc34)n2)C1", "test": "binding", "conditions": "1 µM", "remaining binding [%]": 99}
{"Structure (SMILES)": "O=C(NS(=O)(=O)c1ccc(NCC2CCOCC2)c([N+](=O)[O-])c1)c1ccc(N2CCN(Cc3ccc(C(F)(F)F)cc3-c3ccc(Cl)cc3)CC2)cc1Oc1cnc2[nH]ccc2c1", "test": "cell-free assay, competition with immobilised ligand", "conditions": "1 µM", "remaining binding [%]": 89}
{"Structure (SMILES)": "CN(C)c1ncc(F)c(-c2cnn3ncccc23)n1", "test": "binding", "conditions": "1 µM", "remaining binding [%]": 100}
{"Structure (SMILES)": "C=CC(=O)N1CCC(C(=O)NCC(=O)N2CCN(c3nc(-c4cnc(N)nc4C(F)F)nc(N4CCOCC4)n3)CC2)CC1", "test": "binding, competition with immobilised ligand", "conditions": "1 µM", "remaining binding [%]": 100}
{"Structure (SMILES)": "N[C@@H]1CCN(c2nccc(-c3cnn4ncccc34)n2)C1", "test": "binding", "conditions": "1 µM", "remaining binding [%]": 95}
{"Structure (SMILES)": "CCCOc1ccc([C@H]2[C@H](C(=O)O)[C@@H](c3ccc4c(c3)OCO4)CN2CC(=O)Nc2c(CC)cccc2CC)cc1", "test": "cell-free assay, competition with immobilised ligand", "conditions": "1 µM", "remaining binding [%]": 82}
{"Structure (SMILES)": "COc1ccnn2ncc(-c3ccnc(N(C)C)n3)c12", "test": "binding", "conditions": "1 µM", "remaining binding [%]": 98}
{"Structure (SMILES)": "Cc1noc([C@H]2C[C@@H](c3ccc(C(F)(F)F)cc3)CN(C(=O)N3CCS(=O)(=O)C3)C2)n1", "test": "cell-free assay, competition with immobilised ligand", "conditions": "1 µM", "remaining binding [%]": 100}
